Laboratory results from ChEMBL document CHEMBL4130487, “A pentanoic acid derivative targeting matrix metalloproteinase-2 (MMP-2) induces apoptosis in a chronic myeloid leukemia cell line” (Eur J Med Chem, 2017).
Activity calls are given as the source filed them. No cut-off for these calls is given here.

What was measured:
[1] = target: 72 kDa type IV collagenase (Homo sapiens, UniProt P08253); test: Inhibition of recombinant human MMP2 (Tyr110 to Asp452 residues) using Ac-Pro-Leu-Gly-S-Leu-Leu-Gly-OEt as substrate after 1 hr measured at 1 min time interval for 30 mins by microplate photometric method
Sequence of 72 kDa type IV collagenase (P08253 whole entry): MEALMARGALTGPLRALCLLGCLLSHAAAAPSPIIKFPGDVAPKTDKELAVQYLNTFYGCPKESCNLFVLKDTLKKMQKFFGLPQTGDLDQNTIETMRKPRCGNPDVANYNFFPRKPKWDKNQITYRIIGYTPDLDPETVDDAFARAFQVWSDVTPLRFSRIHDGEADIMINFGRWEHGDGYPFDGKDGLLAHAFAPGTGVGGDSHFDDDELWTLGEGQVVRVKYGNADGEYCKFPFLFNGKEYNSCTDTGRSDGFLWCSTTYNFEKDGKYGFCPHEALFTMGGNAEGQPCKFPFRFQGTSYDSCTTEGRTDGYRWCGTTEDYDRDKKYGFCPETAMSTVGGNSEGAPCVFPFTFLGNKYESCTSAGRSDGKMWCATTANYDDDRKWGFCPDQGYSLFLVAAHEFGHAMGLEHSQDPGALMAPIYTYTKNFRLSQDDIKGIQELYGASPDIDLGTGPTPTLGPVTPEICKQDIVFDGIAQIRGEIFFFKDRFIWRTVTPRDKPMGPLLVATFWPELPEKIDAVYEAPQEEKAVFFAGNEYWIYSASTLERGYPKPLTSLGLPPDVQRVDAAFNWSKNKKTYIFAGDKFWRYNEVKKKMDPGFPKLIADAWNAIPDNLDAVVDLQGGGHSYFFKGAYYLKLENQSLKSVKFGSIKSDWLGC
Procedure, shortened: (§1)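 Commercial MMP kits; compound preincubated with enzyme before chromogenic substrate was added. Reactions at 37 °C for 1 h, with at least six inhibitor concentrations in triplicate. Absorbance at 410 nm read every 1 min for 30 min. NNGH used as reference inhibitor. IC50 taken from semi-logarithmic dose-response plots.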

MDA-MB-231 = test: Cytotoxicity against human MDA-MB-231 cells assessed as reduction in cell viability after 48 hrs by MTT assay; assay type: functional, cell-based; conditions: MDA-MB-231, 48 h
Procedure, shortened: (§2)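 A549, MDA-MB-231, K562, U937 and PBMC (PBMC from healthy donors) seeded at 1×10^3 cells/well and left 24 h, then exposed to compounds for 48 h at 37 °C, 5% CO2. Adherent lines were grown in DMEM, the others in RPMI-1640 with 10% heat-inactivated FBS. MTT read-out; viability expressed as % of untreated control. IC50 taken as the concentration giving 50% viability loss.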

U-937 = test: Cytotoxicity against human U937 cells assessed as reduction in cell viability after 48 hrs by MTT assay; assay type: functional, cell-based; conditions: U-937, 48 h; procedure, shortened: as §2
Neutrophil collagenase = Neutrophil collagenase (Homo sapiens, UniProt P22894); test: Inhibition of recombinant human MMP8 (Phe99 to Gln269 residues) expressed in Escherichia coli using Ac-Pro-Leu-Gly-S-Leu-Leu-Gly-OEt as substrate after 1 hr measured at 1 min time interval for 30 mins by microplate photometric method; procedure, shortened: as §1
Sequence of Neutrophil collagenase (P22894 whole entry): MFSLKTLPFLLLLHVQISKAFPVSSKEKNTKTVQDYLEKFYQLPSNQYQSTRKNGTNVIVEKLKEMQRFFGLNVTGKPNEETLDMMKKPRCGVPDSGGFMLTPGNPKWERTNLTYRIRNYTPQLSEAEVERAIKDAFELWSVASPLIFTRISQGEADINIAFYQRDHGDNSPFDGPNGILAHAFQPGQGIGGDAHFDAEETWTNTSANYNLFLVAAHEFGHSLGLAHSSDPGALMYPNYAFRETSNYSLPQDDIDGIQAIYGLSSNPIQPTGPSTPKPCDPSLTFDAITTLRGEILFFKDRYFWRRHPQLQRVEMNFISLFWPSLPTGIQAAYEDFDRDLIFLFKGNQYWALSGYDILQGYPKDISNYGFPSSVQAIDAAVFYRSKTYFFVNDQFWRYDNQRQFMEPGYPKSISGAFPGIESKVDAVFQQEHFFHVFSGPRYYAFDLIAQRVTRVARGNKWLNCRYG

K562 [2] = test: Induction of apoptosis in human K562 cells assessed as live cells at 2.5 uM after 48 hrs by Annexin V-FITC/propidium iodide staining based flow cytometry (reference value: 90.1%); assay type: functional
K562 [3] = test: Induction of apoptosis in human K562 cells assessed as early apoptotic cells at 2.5 uM after 48 hrs by Annexin V-FITC/propidium iodide staining based flow cytometry (reference value: 9.6%); assay type: functional
K562 [4] = test: Induction of apoptosis in human K562 cells assessed as necrotic cells at 2.5 uM after 48 hrs by Annexin V-FITC/propidium iodide staining based flow cytometry (reference value: 0%); assay type: functional
K562 [5] = test: Induction of apoptosis in human K562 cells assessed as live cells at 5 uM after 48 hrs by Annexin V-FITC/propidium iodide staining based flow cytometry (reference value: 90.1%); assay type: functional
K562 [6] = test: Induction of apoptosis in human K562 cells assessed as late apoptotic cells at 5 uM after 48 hrs by Annexin V-FITC/propidium iodide staining based flow cytometry (reference value: 0.3%); assay type: functional
K562 [7] = test: Induction of apoptosis in human K562 cells assessed as live cells at 10 uM after 48 hrs by Annexin V-FITC/propidium iodide staining based flow cytometry (reference value: 90.1%); assay type: functional
K562 [8] = test: Induction of apoptosis in human K562 cells assessed as increase in late apoptotic cells at 2.5 to 10 uM after 48 hrs by Annexin V-FITC/propidium iodide staining based flow cytometry relative to control; assay type: functional
K562 [9] = test: Cell cycle arrest in human K562 cells assessed as accumulation at G1/S-phase at 5 uM after 48 hrs by propidium iodide staining based flow cytometry (reference value: 21.8%); assay type: functional
K562 [10] = test: Cell cycle arrest in human K562 cells assessed as accumulation at G2/M-phase at 5 uM after 48 hrs by propidium iodide staining based flow cytometry (reference value: 35.3%); assay type: functional
K562 [11] = test: Anti-invasive activity against human K562 cells assessed as at 2.5 uM after 24 hrs by CyQuantGR dye based fluorimetric QCM EC matrix assay relative to control; assay type: functional; conditions: K562, 24 h
Procedure, shortened: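 K562 cells (1X10^6 cells/ml) starved overnight in FBS-free medium, then placed in inserts in FBS-free medium with 5% BSA, with 5% FBS medium below as chemoattractant. Treated at 2.5, 5 and 10 μM in triplicate for 24 h alongside an untreated control. Invaded cells were detached, stained with CyQuantGR and read by fluorescence (ex 480/em 520 nm). Results given as % of control, mean ± SD.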

K562 [12] = test: Downregulation of MMP2 protein expression in human K562 cells up to 10 uM after 48 hrs by Western blot method; assay type: functional, cell-based
Procedure, shortened: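 K562 cells (~2×10^6) grown 48 h, then treated. Lysed on ice in Tris-HCl pH 7.5 buffer with CHAPS and glycerol. 50 µg protein run on 12% SDS-PAGE (15% for β-tubulin) and blotted to PVDF. Probed with anti-MMP-2 and anti-β-tubulin (1:1000) overnight at 4 °C, then ALKP secondary antibody and DAB development. Band intensity normalised to β-tubulin; mean ± SD.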

K562 [13] = test: Induction of apoptosis in human K562 cells assessed as DNA nick generation after 48 hrs by DAPI staining based fluorescence microscopic method
K562 [14] = test: Cell cycle arrest in human K562 cells assessed as accumulation at sub-G1 phase at 5 uM after 24 hrs by propidium iodide staining based flow cytometry (reference value: 1%)
K562 [15] = test: Cell cycle arrest in human K562 cells assessed as accumulation at G2/M-phase at 10 uM after 24 hrs by propidium iodide staining based flow cytometry (reference value: 35.3%)
K562 [16] = test: Cell cycle arrest in human K562 cells assessed as accumulation at G1/S-phase at 2.5 uM after 24 hrs by propidium iodide staining based flow cytometry (reference value: 21.8%)
K562 [17] = test: Downregulation of MMP2 protein expression in human K562 cells assessed as MMP2 positive population at 5 uM after 48 hrs by FITC staining based flow cytometry (reference value: 98.4%)
K562 [18] = test: Downregulation of MMP2 protein expression in human K562 cells assessed as MMP2 negative population at 10 uM after 48 hrs by FITC staining based flow cytometry (reference value: 1.6%)
K562 [19] = test: Downregulation of MMP2 protein expression in human K562 cells assessed as MMP2 negative population at 2.5 uM after 48 hrs by FITC staining based flow cytometry (reference value: 1.6%)
K562 [20] = test: Downregulation of MMP2 protein expression in human K562 cells assessed as MMP2 positive population at 10 uM after 48 hrs by FITC staining based flow cytometry (reference value: 98.4%)
K562 [21] = test: Downregulation of MMP2 protein expression in human K562 cells assessed as MMP2 positive population at 2.5 uM after 48 hrs by FITC staining based flow cytometry (reference value: 98.4%)

SMILES: CCCCCNC(=O)CC[C@H](NS(=O)(=O)c1ccc([N+](=O)[O-])cc1)C(=O)O
- IC50 [1]: 4.8 µM
- IC50 (MDA-MB-231): 162 µM
- IC50 (U-937): 32.1 µM
- IC50 (Neutrophil collagenase): > 500 µM
- Activity (K562 [2]): 73.5%
- Activity (K562 [3]): 14.3%
- Activity (K562 [4]): 0.5%
- Activity (K562 [5]): 76%
- Activity (K562 [6]): 8.5%
- Activity (K562 [7]): 74%
- fold change (FC) (K562 [8]): <=300
- Activity (K562 [9]): 19.6%
- Activity (K562 [10]): 32.2%
- inhibition at 2.5 µM (K562 [11]): 12.4%
- Activity (K562 [12]): Active
- Activity (K562 [13]): Active
- Activity (K562 [14]): 2.4%
- Activity (K562 [15]): 23.1%
- Activity (K562 [16]): 20%
- Activity (K562 [17]): 18.9%
- Activity (K562 [18]): 84.4%
- Activity (K562 [19]): 73.7%
- Activity (K562 [20]): 15.6%
- Activity (K562 [21]): 26.3%
